Here are results for 14 compounds from ChEMBL document CHEMBL5104118, “Structure-activity relationships of hydrophobic alkyl acrylamides as tissue transglutaminase inhibitors” (RSC Med Chem, 2022).

Assay [1] has as its target T1, Protein-glutamine gamma-glutamyltransferase (Homo sapiens) (UniProt P21980).
T1 sequence (whole entry): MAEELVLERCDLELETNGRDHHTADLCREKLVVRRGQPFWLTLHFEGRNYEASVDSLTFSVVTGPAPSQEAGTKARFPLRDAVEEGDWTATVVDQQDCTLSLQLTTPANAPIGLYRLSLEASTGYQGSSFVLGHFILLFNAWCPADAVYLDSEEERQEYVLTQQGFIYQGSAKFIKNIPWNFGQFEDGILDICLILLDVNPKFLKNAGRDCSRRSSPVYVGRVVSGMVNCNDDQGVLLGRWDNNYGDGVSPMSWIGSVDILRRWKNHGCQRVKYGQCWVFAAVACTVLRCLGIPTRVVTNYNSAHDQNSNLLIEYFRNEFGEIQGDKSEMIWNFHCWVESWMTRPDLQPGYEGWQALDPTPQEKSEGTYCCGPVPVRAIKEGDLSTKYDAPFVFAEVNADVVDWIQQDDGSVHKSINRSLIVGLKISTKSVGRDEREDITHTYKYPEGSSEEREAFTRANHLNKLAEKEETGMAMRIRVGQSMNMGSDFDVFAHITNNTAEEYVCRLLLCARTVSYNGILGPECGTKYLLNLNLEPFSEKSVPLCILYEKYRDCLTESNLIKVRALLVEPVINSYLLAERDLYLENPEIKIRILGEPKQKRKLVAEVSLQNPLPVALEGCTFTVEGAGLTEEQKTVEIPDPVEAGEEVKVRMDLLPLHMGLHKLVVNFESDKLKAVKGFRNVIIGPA
Briefly: Inhibition of recombinant human TG2 expressed in Escherichia coli assessed as Kinact using Cbz-Glu(gamma-p-nitrophenyl ester)Gly (AL5) as substrate by colorimetric assay. The essentials:
(§1)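 Kitz–Wilson conditions, triplicate, 25 °C: 50 mM MOPS pH 6.9, 7.5 mM CaCl2, 100 μM AL5, inhibitor 0.5–900 μM (varies by inhibitor), DMSO ≤5% v/v final; started with 5 mU/mL TG2; p-nitrophenolate read at 405 nm for 20 min. Mono-exponential fits give kobs; kobs vs [I] fitted to saturation model with α = 1+[S]/KM (KM 10 μM), giving kinact and KI; double reciprocal if unsaturated.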

The target of assay [2] is T2, Protein-glutamine gamma-glutamyltransferase (Homo sapiens, UniProt P21980).
T2 sequence (P21980 whole entry): T1 sequence (whole entry)
Briefly: Inhibition of recombinant human TG2 expressed in Escherichia coli assessed as inhibition constant using Cbz-Glu(gamma-p-nitrophenyl ester)Gly (AL5) as substrate by colorimetric assay. In outline:
as §1

The target of assay [3] is T1, Protein-glutamine gamma-glutamyltransferase (Homo sapiens). Briefly: Inhibition of recombinant human TG2 expressed in Escherichia coli assessed as Kinact/Ki ratio using Cbz-Glu(gamma-p-nitrophenyl ester)Gly (AL5) as substrate by colorimetric assay. In outline: as §1
Assay [4] shares this target. Briefly: Inhibition of GTP binding to recombinant human TG2 expressed in Escherichia coli incubated for 30 mins by GTP-gamma-S BODIPY assay.

pKi: −log10 of the molar value. Active and inactive are the calls of the source. The calls are words filed in the database; no cut-off is given here.

Take `C=CC(=O)NCCCCC(=O)N1CCN(S(=O)(=O)c2cccc3c(N(C)C)cccc23)CC1`: the Kinact in assay [1] is 0.55 min⁻¹. In assay [2], the pKi (as a rule, −log10 of the Ki, conventionally taken in molar units) was 4.38. Also, the Ratio in assay [3] is 13.1 10^3/M/min.

Regarding `C=CC(=O)NCCCCCC(=O)N1CCN(C(=O)c2cccc3ccccc23)CC1`, the Kinact in assay [1] came out at 0.46 min⁻¹. In assay [2], the pKi was 3.96. Further, in assay [3], the Ratio was 4.2 10^3/M/min.

Consider `C=CC(=O)NCCCCC(=O)N1CCN(C(=O)c2cccc3ccccc23)CC1`, for which, in assay [1], the Kinact came out at 0.44 min⁻¹. For the same compound, the pKi in assay [2] was 3.85. Besides, the Ratio in assay [3] was 3.1 10^3/M/min.

Turning to `C=CC(=O)NCCC(=O)N1CCN(S(=O)(=O)c2cccc3c(N(C)C)cccc23)CC1`, in assay [1], the Kinact amounted to 0.25 min⁻¹. Besides, the pKi in assay [2] was 4.19. Besides, in assay [3], the Ratio is 3.9 10^3/M/min.

For the compound `C=CC(=O)NCCCCC(=O)N1CCN(C(=O)C23CC4CC(CC(C4)C2)C3)CC1`, in assay [1], the Kinact turned out to be 0.19 min⁻¹. Moreover, the pKi in assay [2] was 5.35. For the same compound, in assay [3], the Ratio is 41.9 10^3/M/min.

`C=CC(=O)NCC(=O)N1CCN(S(=O)(=O)c2cccc3c(N(C)C)cccc23)CC1`: in assay [1], the Kinact amounted to 2.25 min⁻¹. Further, in assay [2], the pKi is 5.83. Moreover, the Ratio in assay [3] is 1510 10^3/M/min. For the same compound, the inhibition result in assay [4] is “Active”.

For `C=CC(=O)NCCCC(=O)N1CCN(S(=O)(=O)c2cccc3c(N(C)C)cccc23)CC1`, in assay [1], the Kinact was 0.54 min⁻¹. Further, the pKi in assay [2] is 4.13. Further, in assay [3], the Ratio was 7.3 10^3/M/min.

With `C=CC(=O)NCCC(=O)N1CCN(C(=O)c2cccc3ccccc23)CC1`, the Kinact in assay [1] stood at 0.13 min⁻¹. The pKi in assay [2] is 4.29. In addition, in assay [3], the Ratio was 2.4 10^3/M/min.

In the case of `C=CC(=O)NCCCCCC(=O)N1CCN(C(=O)C23CC4CC(CC(C4)C2)C3)CC1`, the Kinact in assay [1] came out at 0.36 min⁻¹. For the same compound, in assay [2], the pKi is 4.42. Further, the Ratio in assay [3] is 9.5 10^3/M/min.

`C=CC(=O)NCCCCCC(=O)N1CCN(S(=O)(=O)c2cccc3c(N(C)C)cccc23)CC1`: in assay [1], the Kinact was 0.23 min⁻¹. Further, the pKi in assay [2] was 4.56. Further, the Ratio in assay [3] was 8.6 10^3/M/min.

As for `C=CC(=O)NCC(=O)N1CCN(C(=O)C23CC4CC(CC(C4)C2)C3)CC1`, the Kinact in assay [1] came to 1.34 min⁻¹. Moreover, the pKi in assay [2] is 5.49. Also, the Ratio in assay [3] is 412 10^3/M/min. Moreover, the inhibition entry in assay [4] is “Active”.

Take `C=CC(=O)NCCCC(=O)N1CCN(C(=O)c2cccc3ccccc23)CC1`: in assay [1], the Kinact is 0.45 min⁻¹. Further, in assay [2], the pKi is 3.87. The Ratio in assay [3] is 3.3 10^3/M/min.

With `C=CC(=O)NCC(=O)N1CCN(C(=O)c2cccc3ccccc23)CC1`, the Kinact in assay [1] was determined as 0.69 min⁻¹. Besides, the pKi in assay [2] is 4.60. Moreover, the Ratio in assay [3] is 27.5 10^3/M/min. Also, the inhibition result in assay [4] was “Active”.

Regarding `C=CC(=O)NCC(=O)N1CCN(S(=O)(=O)c2cccc3ccccc23)CC1`, in assay [1], the Kinact was 0.7 min⁻¹. Besides, in assay [2], the pKi was 5.19. Also, in assay [3], the Ratio is 108 10^3/M/min. Also, the inhibition entry in assay [4] was “Active”.
